Only some compounds are listed: those with a hit (about 2.9% of all), similar ones and a draw of the others.
SENP1 FRET inh: inhibitors of human SENP1 SUMO protease catalytic domain | recombinant SENP1 catalytic domain, CyPet-SUMO1-YPet FRET cleavage | inhibition, % at 10 µM | 360,000 compounds, 0.21% hits | AID 624204;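 active means inhibition at least 30% at 10 µM, raw YFP signal under a set limit, fluorescence ratio 0.5 to 1.5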
Target sequence (Q9P0U3 419-644 limits assumed): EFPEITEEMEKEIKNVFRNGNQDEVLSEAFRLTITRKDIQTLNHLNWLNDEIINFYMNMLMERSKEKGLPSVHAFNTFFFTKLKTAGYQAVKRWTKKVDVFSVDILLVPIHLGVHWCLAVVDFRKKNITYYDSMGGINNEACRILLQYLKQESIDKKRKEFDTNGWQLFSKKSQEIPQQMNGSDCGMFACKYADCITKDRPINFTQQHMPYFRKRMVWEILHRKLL
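Test system: human SENP1 catalytic domain; medium: Tris pH 8 buffer plus EDTA, NaCl, BME, BSA, NP40, catalase; incubation: 50 min reaction at room temperature; technique: FRET, CFP and YFP emission; controls: no-enzyme low control and enzyme-plus-DMSO high control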
SENP7 inh: blocks the human protease SENP7 | Q9BQF6 | recombinant SENP7, Z-RLRGG-aminoluciferin luminescence, 40 min | inhibition, % at 5 µM | 330,000 compounds, 1.5% hits | AID 434973;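 active means inhibition above about 50% at the single test dose, limit read from the data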
SENP6 inh: inhibitors of human SENP6 protease. 330,000 compounds, 1.8% hits. AID 2599. Q9GZR1. inhibition, % at 10 µM. Recombinant SENP6 catalytic domain, aminoluciferin luminescence;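 active means inhibition above about 50% at the single tested dose, limit read from the data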
SENP8 block-1: blocks the human protease SENP8. 330,000 compounds, 1.2% hits. AID 2540. inhibition, % at 10 µM. purified SENP8, Z-RLRGG-aminoluciferin cleavage, luminescence. Q96LD8; in the data active means inhibition above about 50%
Target sequence (Q96LD8 whole entry, looked up): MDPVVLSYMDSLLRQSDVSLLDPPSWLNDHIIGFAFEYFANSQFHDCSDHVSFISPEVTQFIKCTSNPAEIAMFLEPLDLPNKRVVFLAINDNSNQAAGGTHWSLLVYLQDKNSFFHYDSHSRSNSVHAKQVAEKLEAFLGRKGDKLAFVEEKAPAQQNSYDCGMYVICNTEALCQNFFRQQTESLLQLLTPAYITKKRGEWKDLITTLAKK
SENP8 block-2: SENP8 (human) protease inhibition | Q96LD8 | inhibition, % at 20 µM | 360,000 compounds, 0.64% hits | recombinant SENP8, Nedd8 substrate fluorescence | AID 602440; in the data active means inhibition mostly above about 40%, no sharp cut-off; inactive means mostly below about 27%
HSP90 refold inh: blocks HSP90-mediated luciferase refolding in reticulocyte lysate; inhibition, % at 5.6 µM; AID 1789; 290,000 compounds, 0.91% hits; Rabbit reticulocyte lysate, luciferase refolding luminescence, 3 h;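 active means inhibition above the screen-wide mean plus 3 SD, computed separately per campaign, cut at about 16% in these data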;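 further: inhibitors lower the luminescence because luciferase stays unfolded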
SENP8 conf: human SENP8 inhibition, confirmed. AID 488912. 6,200 compounds, 40% hits. shares compounds with SENP7 inh. Recombinant SENP8, Z-RLRGG-aminoluciferin luminescence, 60 min. inhibition, % at 12.5 µM;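 active means mean inhibition across replicates above about 50%, limit read from the data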
SENP6 conf: human SENP6 inhibition, confirmed; inhibition, % at 12.5 µM; recombinant SENP6, Z-RLRGG-aminoluciferin luminescence; shares compounds with SENP7 inh; 6,200 compounds, 58% hits
SENP7 conf: confirmation of human SENP7 protease inhibitors; shares compounds with SENP7 inh; inhibition, % at 12.5 µM; 6,200 compounds, 69% hits; recombinant SENP7, Z-RLRGG-aminoluciferin luminescence, 40 min; AID 488917
Casp3 select: caspase-3 inhibition (SENP selectivity assay) | shares compounds with SENP7 inh | purified caspase-3, Z-DEVD-aminoluciferin luminescence, 60 min | inhibition, % at 12.5 µM | 6,200 compounds, 60% hits;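 active means mean inhibition above about 50%, limit read from the data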
Target sequence (P42574 28-227 limits assumed): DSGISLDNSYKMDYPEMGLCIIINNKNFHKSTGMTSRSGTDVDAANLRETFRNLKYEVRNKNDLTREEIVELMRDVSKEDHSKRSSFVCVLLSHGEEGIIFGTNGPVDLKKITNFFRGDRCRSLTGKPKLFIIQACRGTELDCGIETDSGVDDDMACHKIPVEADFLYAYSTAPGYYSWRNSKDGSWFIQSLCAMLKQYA
Luc interf: counter-screen for SENP inhibitors: luminescence interference. shares compounds with SENP7 inh. Pre-incubated SENP8/Z-RLRGG-aminoluciferin, luciferase luminescence interference. inhibition, % at 12.5 µM. 6,200 compounds, 39% hits;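 active means mean inhibition above about 50% when retested at one dose, limit read from the data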
Of the large screens only hits and unclear results are named; the others gave an inactive call (follow-up assays come after a bar, where shown).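 How the source made its calls, unless noted: active means mean inhibition above about 50% in the one-dose retest (limit read from the data); inactive means the rest.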

CCCc1cc(-c2ccc3c(c2)COc2c4ccccc4nn2-3)on1	SENP7 inh 90.8, SENP6 inh 93.0, SENP8 block-1 89.3 (no result: HSP90 refold inh) | SENP8 conf inactive | SENP6 conf inactive | SENP7 conf inactive | Casp3 select 64.4 | Luc interf inactive
COc1cc(C(=O)N=c2sc3c(C)ccc(OC)c3n2C)cc(OC)c1OC	SENP7 inh 77 | SENP8 conf inactive | SENP6 conf inactive | SENP7 conf inactive | Casp3 select inactive | Luc interf inactive
O=C(Nc1ccc2c(c1)OCO2)c1ccc(Br)o1	SENP6 inh 65, SENP8 block-1 58 | SENP8 conf inactive | SENP6 conf 65 | SENP7 conf 90 | Casp3 select 82 | Luc interf 67
O=C(Nc1ccc2ccccc2c1)c1cccc(F)c1	SENP7 inh 73, SENP8 block-1 60 | SENP8 conf inactive | SENP6 conf 59 | SENP7 conf 87 | Casp3 select inactive | Luc interf inactive
O=C(CSc1nnc(NC(=O)c2ccccc2F)s1)Nc1ccccc1F	SENP7 inh 61.0, SENP6 inh 80.4, SENP8 block-1 69.2 | SENP8 conf inactive | SENP6 conf 78.6 | SENP7 conf 90.6 | Casp3 select 86.7 | Luc interf inactive
CCOc1ccc(N/C=C/C(=O)c2ccc3ccccc3c2)c([N+](=O)[O-])c1	none
CC1CCN(CCc2nc3cc(NC(=O)COc4ccc(Cl)cc4)ccc3n2C)CC1	none
CC(C)(C)n1nnnc1C(c1ccccc1)N1CCN(c2ccccn2)CC1 (stereo not drawn)	none (no result: SENP7 inh, SENP6 inh, SENP8 block-1, HSP90 refold inh)
CN(C)c1ccc(/C=N/NC(=O)c2ccc3c(c2)OCO3)cc1	none
Cc1cc(-c2ccc3c(c2)COc2c4ccccc4nn2-3)on1	SENP6 inh 93.1, SENP8 block-1 86.2 (no result: HSP90 refold inh) | SENP8 conf inactive | SENP6 conf inactive | SENP7 conf inactive | Casp3 select inactive | Luc interf inactive
CN(C)c1ccc(/C=N/N2C(=O)c3ccccc3C2=O)cc1	SENP7 inh 91, SENP8 block-1 72 | SENP8 conf inactive | SENP6 conf 71 | SENP7 conf 61 | Casp3 select 51 | Luc interf inactive
COc1ccc(OC)c(C(=O)c2c(C)oc3cc([N+](=O)[O-])c(O)c([N+](=O)[O-])c23)c1	none
Cc1occc1C(=O)N/N=C/c1ccccc1[N+](=O)[O-]	SENP7 inh 73, SENP6 inh 56 | SENP8 conf inactive | SENP6 conf inactive | SENP7 conf 85 | Casp3 select 84 | Luc interf inactive
O=C(Cc1cc2ccccc2o1)NCc1ccc(F)cc1	none
O=C(Nc1ccc(Br)cn1)c1ccc(Br)s1	SENP6 inh 50 | SENP8 conf inactive | SENP6 conf inactive | SENP7 conf 77 | Casp3 select inactive | Luc interf inactive
COc1ccc2cc3cc(C(=O)N4CCCCC4C)oc3nc2c1 (stereo not drawn)	SENP7 inh 67, SENP6 inh 64, SENP8 block-1 52 | SENP8 conf 64 | SENP6 conf 61 | SENP7 conf 88 | Casp3 select 75 | Luc interf inactive
O=C(Nc1ccc(-c2nc3ccccc3o2)cc1)C1CCCO1 (stereo not drawn)	SENP7 inh 91, SENP6 inh 94, SENP8 block-1 80 | SENP8 conf 91 | SENP6 conf 92 | SENP7 conf 100 | Casp3 select 93 | Luc interf inactive
O=C(Nc1cnc2sccn2c1=O)c1ccc(Cl)cc1Cl	SENP7 inh 56 | SENP8 conf inactive | SENP6 conf inactive | SENP7 conf inactive | Casp3 select 53 | Luc interf inactive
O=C1C(=Cc2cccs2)Oc2ccccc21	none (no result: SENP7 inh, SENP6 inh, SENP8 block-1, HSP90 refold inh)
Cc1ccc(N=Nc2c(N)n(-c3ccccc3)[nH]c2=O)cc1	SENP7 inh 82, SENP6 inh 76, SENP8 block-1 54 | SENP8 conf inactive | SENP6 conf inactive | SENP7 conf inactive | Casp3 select inactive | Luc interf inactive
O=C(Nc1cccnc1)c1cc(-c2ccc3c(c2)OCO3)on1	SENP7 inh 96, SENP6 inh 77 | SENP8 conf inactive | SENP6 conf inactive | SENP7 conf 62 | Casp3 select 79 | Luc interf inactive
COC(=O)[C@]12CCCCC=C1N(Cc1ccc3c(c1)OCO3)C(=O)[C@H](CC(=O)NCc1ccc(C)o1)C2	none (no result: SENP7 inh, SENP6 inh, SENP8 block-1, HSP90 refold inh)
Cc1cc(C(=O)COC(=O)c2ccc(Cl)c(S(N)(=O)=O)c2)c(C)n1CC1CCCO1 (stereo not drawn)	none (no result: HSP90 refold inh)
COc1cccc(OCc2ccc(Cl)cc2)c1C#N	SENP7 inh 97, SENP6 inh 91, SENP8 block-1 93 | SENP8 conf 84 | SENP6 conf 96 | SENP7 conf 100 | Casp3 select 88 | Luc interf inactive
COc1ccc(NC(=O)C2=Cc3ccccc3OC2)cc1	SENP7 inh 73, SENP6 inh 68, SENP8 block-1 61 | SENP8 conf 59 | SENP6 conf 60 | SENP7 conf 87 | Casp3 select 66 | Luc interf inactive
Fc1ccccc1/C=N/Nc1nc2ccccc2o1	SENP7 inh 70 | SENP8 conf inactive | SENP6 conf inactive | SENP7 conf inactive | Casp3 select inactive | Luc interf inactive
O=C(O)c1ccccc1-c1ccccc1C(=O)Nc1ccc(-c2nc3cc(Cl)ccc3o2)cc1	none
COc1cc(/C=N/NC(=O)c2cc(C)oc2C)ccc1O	none
O=C(CSc1ccccc1F)NC(=O)NC1CCCC1	none (no result: SENP7 inh, SENP6 inh, SENP8 block-1, HSP90 refold inh)
Cc1cccc(NC(=O)c2ccc3ccccc3n2)c1C	SENP7 inh 77, SENP6 inh 88, SENP8 block-1 65 | SENP8 conf inactive | SENP6 conf 84 | SENP7 conf 97 | Casp3 select 72 | Luc interf 58
O=C(/C=C/c1cccc(F)c1)N1CCc2ccccc21	SENP7 inh 95, SENP6 inh 74, SENP8 block-1 72 | SENP8 conf inactive | SENP6 conf inactive | SENP7 conf inactive | Casp3 select inactive | Luc interf inactive

Assay outcomes: PubChem, several laboratories
